From ChEMBL document CHEMBL1154983, “Arylpiperazine-containing pyrrole 3-carboxamide derivatives targeting serotonin 5-HT(2A), 5-HT(2C), and the serotonin transporter as a potential antidepressant” (Bioorg Med Chem Lett, 2010)
Values belong to the compound of their own block, whether it stands above or below them. Calls of active or inactive are those of the source. No cut-off for these calls is given here.

Experiments:
[1] = biological target: Sodium-dependent serotonin transporter (Homo sapiens, UniProt P31645); test: Displacement of [3H]imipramine from human SERT expressed in HEK293 cells after 30 mins by rapid filtration assay; format: cell-based
Summary of the method: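 Frozen membranes were from HEK293 cells expressing human SERT, with 4 nM [3H]imipramine in 50 mM Tris–HCl pH 7.4, 120 mM NaCl and 5 mM KCl. Unlabelled imipramine defined nonspecific binding. Incubation ran 30 min at 27 °C, terminated by rapid filtration through 0.5% PEI-presoaked glass-fibre filters.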

[2] = biological target: T1, 5-hydroxytryptamine receptor 2C (Homo sapiens, UniProt P28335); test: Displacement of [3H]mesulergine from human recombinant 5-HT2C receptor expressed in CHO-K1 cells after 60 mins by rapid filtration assay; format: cell-based
T1 sequence (P28335 whole entry): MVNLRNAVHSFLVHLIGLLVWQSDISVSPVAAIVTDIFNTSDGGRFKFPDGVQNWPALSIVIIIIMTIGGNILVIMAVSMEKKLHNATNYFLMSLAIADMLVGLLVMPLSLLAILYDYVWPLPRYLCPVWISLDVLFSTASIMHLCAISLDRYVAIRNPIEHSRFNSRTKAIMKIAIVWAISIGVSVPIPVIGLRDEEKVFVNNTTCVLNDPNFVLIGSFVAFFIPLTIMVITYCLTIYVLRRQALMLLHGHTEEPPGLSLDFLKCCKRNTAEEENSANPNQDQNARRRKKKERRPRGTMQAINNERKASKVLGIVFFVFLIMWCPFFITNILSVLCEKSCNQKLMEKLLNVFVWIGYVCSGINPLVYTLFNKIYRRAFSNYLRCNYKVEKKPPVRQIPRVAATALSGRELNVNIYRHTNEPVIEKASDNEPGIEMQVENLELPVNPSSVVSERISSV
Summary of the method: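 Frozen membranes were from CHO-K1 cells stably expressing human recombinant 5-HT2C, with 1.4 nM [3H]mesulergine. Buffer was 50 mM Tris–HCl pH 7.4, 4 mM CaCl2 and 0.1% ascorbic acid, with methiothepin for nonspecific binding. Incubation ran 60 min at 27 °C, stopped by rapid filtration through 0.5% PEI-presoaked glass-fibre filters.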

[3] = biological target: 5-hydroxytryptamine receptor 2A (Homo sapiens, UniProt P28223); test: Displacement of [3H]ketanserin from human recombinant 5-HT2A receptor expressed in CHO-K1 cells after 60 mins; format: cell-based
Summary of the method: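 Membranes were from CHO-K1 cells stably expressing 5-HT2A. Radioligand was at 1 nM, with mianserin defining nonspecific binding. Incubation ran 60 min at 27 °C in 50 mM Tris–HCl pH 7.4 with 4 mM CaCl2 and 0.1% ascorbic acid. Harvesting was by filtration through glass-fibre filters presoaked in 0.5% PEI.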

Mus musculus [4] = test: Antidepressant activity in mouse assessed as decrease in duration of immobility at 50 mg/kg, po during final 5 mins of the 6 mins session by forced swimming test; format: functional, organism-based; set-up: dose 50 mg/kg
Summary of the method: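 Mice swim for 10 min in a 25-cm glass cylinder (10 cm diameter) holding 15 cm of water at 23 ± 1 °C. They are retested 24 h later for 6 min. Compound is suspended in 3% Tween 80 and given orally 60 min before the test. Total immobility time (floating upright, only small head-keeping movements) is scored over the last 5 min. Means ± S.E.M.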

Mus musculus [5] = test: Antidepressant activity in mouse assessed as decrease in duration of immobility at 10 mg/kg, po during final 5 mins of the 6 mins session by forced swimming test; format: functional
Summary of the method: (§1)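 Mice swam 10 min in a 25-cm glass cylinder (10 cm diameter) holding 15 cm of water at 23 1 °C. Twenty-four hours later, drug was given po 60 min before retesting. Immobility (floating upright with only small movements keeping head above water) was totalled over the last 5 min of the 6-min test.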

Mus musculus [6] = test: Antidepressant activity in mouse assessed as decrease in duration of immobility at 100 mg/kg, po during final 5 mins of the 6 mins session by forced swimming test; format: functional; summary of the method: as §1
D(4) dopamine receptor = biological target: T2, D(4) dopamine receptor (Homo sapiens, UniProt P21917); test: Inhibition of dopamine D4 receptor
T2 sequence (P21917 whole entry): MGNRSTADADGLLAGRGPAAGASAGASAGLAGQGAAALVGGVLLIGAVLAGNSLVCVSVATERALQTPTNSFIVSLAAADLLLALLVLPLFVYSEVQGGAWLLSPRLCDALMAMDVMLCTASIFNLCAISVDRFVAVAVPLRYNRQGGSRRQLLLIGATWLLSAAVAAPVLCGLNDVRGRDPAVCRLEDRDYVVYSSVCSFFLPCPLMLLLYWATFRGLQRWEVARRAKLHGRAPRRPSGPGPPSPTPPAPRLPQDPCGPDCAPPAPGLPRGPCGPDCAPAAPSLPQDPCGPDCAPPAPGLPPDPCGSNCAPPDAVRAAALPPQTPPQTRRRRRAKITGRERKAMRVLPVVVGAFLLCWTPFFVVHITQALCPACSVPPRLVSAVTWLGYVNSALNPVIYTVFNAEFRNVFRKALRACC

[7] = biological target: T3, 5-hydroxytryptamine receptor 1A (Homo sapiens, UniProt P08908); test: Inhibition of 5HT1A receptor
T3 sequence (P08908 whole entry): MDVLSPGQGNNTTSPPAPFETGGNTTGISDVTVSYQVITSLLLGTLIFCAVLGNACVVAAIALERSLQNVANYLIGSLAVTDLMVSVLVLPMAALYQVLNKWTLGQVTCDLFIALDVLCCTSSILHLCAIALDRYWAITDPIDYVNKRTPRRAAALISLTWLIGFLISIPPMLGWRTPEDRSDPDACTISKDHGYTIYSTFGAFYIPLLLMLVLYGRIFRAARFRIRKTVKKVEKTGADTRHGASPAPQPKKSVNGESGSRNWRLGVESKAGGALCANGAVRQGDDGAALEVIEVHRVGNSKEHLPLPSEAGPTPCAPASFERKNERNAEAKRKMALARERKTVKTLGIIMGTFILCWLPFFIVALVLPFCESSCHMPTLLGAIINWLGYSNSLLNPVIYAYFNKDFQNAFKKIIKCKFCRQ

D(3) dopamine receptor = D(3) dopamine receptor (Homo sapiens, UniProt P35462); test: Inhibition of dopamine D3 receptor
D(2) dopamine receptor = D(2) dopamine receptor (Homo sapiens, UniProt P14416); test: Inhibition of dopamine D2 receptor
[8] = biological target: 5-hydroxytryptamine receptor 6 (Homo sapiens, UniProt P50406); test: Inhibition of 5HT6 receptor
Mus musculus [9] = test: Antidepressant activity in mouse assessed as decrease in duration of immobility at 25 mg/kg, po during final 5 mins of the 6 mins session by forced swimming test; format: functional; set-up: scale not given: the % may be the effect or the level left; summary of the method: as §1
[10] = biological target: 5-hydroxytryptamine receptor 7 (Homo sapiens, UniProt P34969); test: Inhibition of 5HT7 receptor
5-hydroxytryptamine receptor 7, sequence (P34969 whole entry): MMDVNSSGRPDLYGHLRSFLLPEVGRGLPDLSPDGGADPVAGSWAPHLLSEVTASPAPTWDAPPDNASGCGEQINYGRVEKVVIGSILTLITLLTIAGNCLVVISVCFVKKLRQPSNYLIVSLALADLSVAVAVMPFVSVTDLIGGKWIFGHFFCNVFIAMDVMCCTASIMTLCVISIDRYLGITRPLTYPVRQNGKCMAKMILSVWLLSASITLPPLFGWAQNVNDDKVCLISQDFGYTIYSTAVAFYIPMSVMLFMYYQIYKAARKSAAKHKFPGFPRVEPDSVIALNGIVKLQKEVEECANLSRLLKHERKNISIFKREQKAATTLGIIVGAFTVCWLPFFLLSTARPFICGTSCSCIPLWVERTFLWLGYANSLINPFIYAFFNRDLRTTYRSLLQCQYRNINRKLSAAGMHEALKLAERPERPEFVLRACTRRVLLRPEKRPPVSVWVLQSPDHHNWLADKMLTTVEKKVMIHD

5-hydroxytryptamine receptor 2A, sequence (P28223 whole entry): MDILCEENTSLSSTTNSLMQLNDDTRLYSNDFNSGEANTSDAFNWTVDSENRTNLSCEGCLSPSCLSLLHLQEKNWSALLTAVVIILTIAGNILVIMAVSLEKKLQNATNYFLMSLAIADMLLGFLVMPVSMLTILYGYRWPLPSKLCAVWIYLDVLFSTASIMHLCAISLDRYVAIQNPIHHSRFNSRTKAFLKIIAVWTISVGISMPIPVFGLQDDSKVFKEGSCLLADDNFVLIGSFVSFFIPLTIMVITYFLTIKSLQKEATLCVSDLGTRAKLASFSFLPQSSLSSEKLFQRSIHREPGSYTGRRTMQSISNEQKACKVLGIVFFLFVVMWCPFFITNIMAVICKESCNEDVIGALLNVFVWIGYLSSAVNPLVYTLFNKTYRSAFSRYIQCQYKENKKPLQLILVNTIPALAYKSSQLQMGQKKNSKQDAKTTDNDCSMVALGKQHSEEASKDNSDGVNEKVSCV
Sodium-dependent serotonin transporter, sequence (P31645 whole entry): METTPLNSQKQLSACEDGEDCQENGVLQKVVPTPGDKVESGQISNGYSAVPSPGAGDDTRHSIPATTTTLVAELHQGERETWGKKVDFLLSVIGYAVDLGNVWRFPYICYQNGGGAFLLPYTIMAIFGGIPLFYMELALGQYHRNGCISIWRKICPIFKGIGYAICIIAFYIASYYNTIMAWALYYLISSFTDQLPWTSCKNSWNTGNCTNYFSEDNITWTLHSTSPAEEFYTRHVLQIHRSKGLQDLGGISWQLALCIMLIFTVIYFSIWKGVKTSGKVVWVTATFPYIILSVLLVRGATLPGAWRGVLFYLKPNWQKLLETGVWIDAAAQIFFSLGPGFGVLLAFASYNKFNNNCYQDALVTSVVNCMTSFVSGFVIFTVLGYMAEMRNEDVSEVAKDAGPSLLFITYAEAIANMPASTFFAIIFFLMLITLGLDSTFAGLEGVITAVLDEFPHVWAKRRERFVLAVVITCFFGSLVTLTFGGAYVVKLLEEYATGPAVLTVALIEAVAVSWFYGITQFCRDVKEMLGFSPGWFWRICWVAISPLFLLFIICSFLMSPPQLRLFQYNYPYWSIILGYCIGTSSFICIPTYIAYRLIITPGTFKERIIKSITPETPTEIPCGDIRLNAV
D(2) dopamine receptor, sequence (P14416 whole entry): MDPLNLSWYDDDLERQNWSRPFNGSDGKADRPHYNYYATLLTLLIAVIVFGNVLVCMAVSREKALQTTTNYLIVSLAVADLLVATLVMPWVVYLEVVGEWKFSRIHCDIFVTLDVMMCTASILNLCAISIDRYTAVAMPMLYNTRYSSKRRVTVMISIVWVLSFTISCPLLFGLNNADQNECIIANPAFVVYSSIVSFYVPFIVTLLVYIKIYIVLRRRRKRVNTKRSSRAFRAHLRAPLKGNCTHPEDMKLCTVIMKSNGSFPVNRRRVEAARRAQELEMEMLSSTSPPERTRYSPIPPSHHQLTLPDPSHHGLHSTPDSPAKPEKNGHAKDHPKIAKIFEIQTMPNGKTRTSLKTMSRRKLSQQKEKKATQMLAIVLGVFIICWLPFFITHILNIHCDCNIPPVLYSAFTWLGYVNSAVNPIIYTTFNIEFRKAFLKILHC
5-hydroxytryptamine receptor 6, sequence (P50406 whole entry): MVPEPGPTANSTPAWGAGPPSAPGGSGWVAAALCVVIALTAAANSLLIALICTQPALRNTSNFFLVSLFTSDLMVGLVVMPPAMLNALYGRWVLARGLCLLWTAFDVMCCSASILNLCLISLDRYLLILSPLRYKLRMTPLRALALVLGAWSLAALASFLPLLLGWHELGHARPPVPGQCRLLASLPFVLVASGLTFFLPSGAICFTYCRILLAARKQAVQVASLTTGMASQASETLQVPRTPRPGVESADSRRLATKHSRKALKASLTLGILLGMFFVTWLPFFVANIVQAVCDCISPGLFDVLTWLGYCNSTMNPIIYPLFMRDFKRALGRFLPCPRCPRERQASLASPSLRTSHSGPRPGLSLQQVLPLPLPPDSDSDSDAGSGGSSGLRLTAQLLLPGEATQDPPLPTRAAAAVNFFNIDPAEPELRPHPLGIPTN
D(3) dopamine receptor, sequence (P35462 whole entry): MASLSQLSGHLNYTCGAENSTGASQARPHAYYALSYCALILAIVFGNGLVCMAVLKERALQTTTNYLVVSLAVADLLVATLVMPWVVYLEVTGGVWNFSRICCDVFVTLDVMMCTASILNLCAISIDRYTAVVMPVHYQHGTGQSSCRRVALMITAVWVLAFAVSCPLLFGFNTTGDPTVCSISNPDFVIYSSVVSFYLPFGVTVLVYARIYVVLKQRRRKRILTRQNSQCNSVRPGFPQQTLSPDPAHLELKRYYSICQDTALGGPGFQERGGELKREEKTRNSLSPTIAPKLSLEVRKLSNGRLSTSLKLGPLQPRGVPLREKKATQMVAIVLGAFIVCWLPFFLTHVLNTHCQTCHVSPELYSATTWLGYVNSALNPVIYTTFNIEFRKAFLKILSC

IC50 (D(4) dopamine receptor): 645 nM | IC50 [7]: 94 nM | IC50 (D(3) dopamine receptor): 1070 nM | IC50 (D(2) dopamine receptor): 3740 nM | IC50 [8]: 1900 nM | IC50 [10]: 408 nM
Structure (SMILES): CCCn1c(-c2ccccc2)cc(C(=O)NCCCN2CCN(c3cccc(Cl)c3Cl)CC2)c1C
Activity (Mus musculus [9]): <50% | Activity (Mus musculus [5]): 80%

IC50 [1]: 57 nM | IC50 [2]: 156 nM | IC50 [3]: 175 nM
Structure (SMILES): Cc1c(C(=O)NCCN2CCN(c3cccc(Cl)c3Cl)CC2)cc(-c2ccccc2)n1C

IC50 (D(4) dopamine receptor): 1840 nM | IC50 [1]: 137 nM | IC50 [7]: 117 nM | IC50 (D(3) dopamine receptor): 334 nM | IC50 (D(2) dopamine receptor): 1070 nM | IC50 [8]: 1410 nM | IC50 [10]: 456 nM
Structure (SMILES): Cc1[nH]c(-c2ccccc2)cc1C(=O)NCCCN1CCN(c2cccc(Cl)c2Cl)CC1 [listing 2 of 2 here]
Activity (Mus musculus [9]): <50%

IC50 [10]: 524 nM
Structure (SMILES): Cc1c(C(=O)NCCCN2CCN(c3cccc(Cl)c3Cl)CC2)cc(-c2ccccc2)n1-c1ccc(F)cc1

Continued, compound first:

Structure (SMILES): Cc1c(C(=O)NCCCN2CCN(c3cccc(Cl)c3)CC2)cc(-c2ccccc2)n1Cc1ccccc1
IC50 [1]: 235 nM | IC50 [2]: 1440 nM | IC50 [3]: 179 nM

Structure (SMILES): Cc1cccc(N2CCN(CCCNC(=O)c3cc(-c4ccccc4)n(C)c3C)CC2)c1C
Activity (Mus musculus [4]): Active

Structure (SMILES): Cc1c(C(=O)NCCCN2CCN(c3cccc(Cl)c3)CC2)cc(-c2ccccc2)n1N1CCCCC1
IC50 [1]: 110 nM | IC50 [2]: 448 nM | IC50 [3]: 441 nM

Structure (SMILES): Cc1[nH]c(-c2ccccc2)cc1C(=O)NCCCN1CCN(c2cccc(Cl)c2Cl)CC1 [listing 1 of 2 here]
Activity (Mus musculus [5]): inactive | Activity (Mus musculus [6]): Active

Structure (SMILES): CCn1c(-c2ccccc2)cc(C(=O)NCCCN2CCN(c3cccc(C)c3C)CC2)c1C
Activity (Mus musculus [4]): Active
